Experimental data published in ChEMBL document CHEMBL1142099, “Paecilodepsipeptide A, an antimalarial and antitumor Cyclohexadepsipeptide from the insect pathogenic fungus Paecilomyces cinnamomeus BCC 9616” (J Nat Prod, 2007).
pIC50: −log10 of the molar value. The source made the active and inactive calls. No cut-off for these calls is given here.

Legend:
[1] = test system: KB; assay: Cytotoxicity against human KB cells; format: cell-based; settings: for Activity: human, kb
Outline: (§1)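 Colorimetric cytotoxicity assay on KB (oral human epidermoid carcinoma), BC (human breast cancer) and Vero (African green monkey kidney fibroblast) cells; IC50 determined, Vero tested up to 67 µM (50 µg/mL). Ellipticine used as reference standard.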

[2] = test system: Vero; assay: Cytotoxicity against African green monkey Vero cells upto 67 uM; format: cell-based; settings: chlorocebus sabaeus; outline: as §1
[3] = Cytotoxicity against human BC cells; format: cell-based; settings: for Activity: human, bc; outline: as §1
[4] = test system: Plasmodium falciparum; assay: Antimalarial activity against Plasmodium falciparum K1; format: functional, organism-based
Outline: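 P. falciparum K1 (multidrug-resistant strain) tested by microculture radioisotope technique; IC50 determined. Dihydroartemisinin used as reference standard.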

Structure (SMILES) | pIC50 ([1]; Homo sapiens, KB) | Activity [2] | pIC50 ([3]; Homo sapiens, BC) | pIC50 [4] | Activity [1] | Activity [3] | Activity [4]
CC(C)=CCOc1ccc(C[C@H]2NC(=O)[C@@H](C)NC(=O)[C@@H](Cc3ccc(O)cc3)NC(=O)CNC(=O)[C@H](C)NC(=O)[C@H](Cc3ccccc3)OC2=O)cc1 [PAECILODEPSIPEPTIDE A] | 5.23 | Not Active | 5.18 | 5.31 |  |  | 
CC(C)=CCOc1ccc(C[C@@H](NC(=O)[C@@H](C)NC(=O)[C@@H](Cc2ccc(O)cc2)NC(=O)CNC(=O)[C@H](C)NC(=O)[C@@H](O)Cc2ccccc2)C(=O)O)cc1 [PAECILODEPSIPEPTIDE B] |  | Not Active |  |  | Not Active | Not Active | inactive
COC(=O)[C@@H](Cc1ccc(OCC=C(C)C)cc1)NC(=O)[C@@H](C)NC(=O)[C@@H](Cc1ccc(O)cc1)NC(=O)CNC(=O)[C@H](C)NC(=O)[C@@H](O)Cc1ccccc1 [PAECILODEPSIPEPTIDE C] |  | Not Active |  |  | Not Active | Not Active | inactive
